Tests used:
[1] = tested on: Trichophyton mentagrophytes; test: Antifungal activity against Trichophyton mentagrophytes 445 after 120 hrs by microdilution method; assay type: functional; conditions: Trichophyton mentagrophytes, 445, 120 h
How it was run: (§1)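 Dermatophyte held on Sabouraud dextrose agar. M27-A microdilution in MOPS-buffered (0.165 M, pH 7.0) RPMI 1640 with L-glutamine. DMSO ≤2% final; twofold dilutions 500–0.48. Inoculum 5 × 10³ ± 0.2 cfu mL⁻¹ final. Incubated at 35 °C; MIC read visually at 72 and 120 h as 80% inhibition of control growth; determined twice in duplicate.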

[2] = tested on: Trichophyton mentagrophytes; test: Antifungal activity against Trichophyton mentagrophytes 445 after 72 hrs by microdilution method; assay type: functional; conditions: Trichophyton mentagrophytes, 445, 72 h; how it was run: as §1
Candida albicans [3] = test: Antifungal activity against Candida albicans ATCC 90028 after 24 hrs by microdilution method; assay type: functional; conditions: ATCC 90028, 24 h
How it was run: (§2)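 Yeasts held on Sabouraud dextrose agar. MIC by NCCLS M27-A broth microdilution in RPMI 1640 with L-glutamine, buffered with 0.165 M MOPS to pH 7.0. Compounds in DMSO (≤2% final), twofold dilutions 500–0.48. Final inoculum 5 × 10³ ± 0.2 cfu mL⁻¹. Incubated at 35 °C; absorbance at 540 nm read at 24 and 48 h. MIC is 80% growth inhibition versus control; run twice in duplicate.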

Trichosporon beigelii [4] = test: Antifungal activity against Trichosporon beigelii 1188 after 48 hrs by microdilution method; assay type: functional; conditions: Trichosporon beigelii, 1188, 48 h; how it was run: as §2
Aspergillus fumigatus [5] = test: Antifungal activity against Aspergillus fumigatus 231 after 48 hrs by microdilution method; assay type: functional; conditions: Aspergillus fumigatus, 231, 48 h
How it was run: (§3)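 Filamentous strains held on Sabouraud dextrose agar. NCCLS M27-A broth microdilution in RPMI 1640 with L-glutamine and 0.165 M MOPS, pH 7.0. DMSO diluent ≤2% final; twofold dilutions 500–0.48. Inoculum 5 × 10³ ± 0.2 cfu mL⁻¹ final.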

Candida albicans [6] = test: Antifungal activity against Candida albicans ATCC 90028 after 48 hrs by microdilution method; assay type: functional; conditions: ATCC 90028, 48 h; how it was run: as §2
CCRF-CEM = test: Cytostatic activity against human CCRF-CEM cells after 72 hrs by XTT assay; assay type: functional, cell-based; conditions: Homo sapiens, CCRF-CEM, 72 h; read-out: IC50
How it was run: (§4)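 Leukemia cells (L1210 ATCC CCL 219, CCRF-CEM ATCC CCL 119, HL-60 ATCC CCL 240) grown in 24-well plates in RPMI 1640 with fetal calf serum. Growth assessed 72 h after drug addition. Viability measured by XTT spectrophotometric assay; potency given as IC50.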

Nakaseomyces glabratus [7] = test: Antifungal activity against Candida glabrata 20/I after 24 hrs by microdilution method; assay type: functional; how it was run: as §2
HeLa S3 = test: Cytostatic activity against human HeLaS3 cells after 48 hrs by XTT assay; conditions: Homo sapiens, HeLa S3, 48 h; read-out: IC50
Trichosporon beigelii [8] = test: Antifungal activity against Trichosporon beigelii 1188 after 24 hrs by microdilution method; assay type: functional; conditions: Trichosporon beigelii, 1188, 24 h; how it was run: as §2
Candida parapsilosis [9] = test: Antifungal activity against Candida parapsilosis ATCC 22019 after 48 hrs by microdilution method; assay type: functional; conditions: Lodderomyces parapsilosis, ATCC 22019, 48 h; how it was run: as §2
Lichtheimia corymbifera [10] = test: Antifungal activity against Absidia corymbifera 272 after 24 hrs by microdilution method; assay type: functional; conditions: Lichtheimia corymbifera, 272, 24 h; how it was run: as §3
Candida tropicalis [11] = test: Antifungal activity against Candida tropicalis 156 after 24 hrs by microdilution method; assay type: functional; conditions: Candida tropicalis, 156, 24 h; how it was run: as §2
Pichia kudriavzevii [12] = test: Antifungal activity against Candida krusei ATCC 6258 after 24 hrs by microdilution method; assay type: functional; conditions: ATCC 6258, 24 h; how it was run: as §2
Pichia kudriavzevii [13] = test: Antifungal activity against Candida krusei E28 after 24 hrs by microdilution method; assay type: functional; conditions: E28, 24 h; how it was run: as §2
HL-60 = test: Cytostatic activity against human HL60 cells after 72 hrs by XTT assay; assay type: functional, cell-based; conditions: hl-60; how it was run: as §4
Candida tropicalis [14] = test: Antifungal activity against Candida tropicalis 156 after 48 hrs by microdilution method; assay type: functional; conditions: Candida tropicalis, 156, 48 h; how it was run: as §2
Aspergillus fumigatus [15] = test: Antifungal activity against Aspergillus fumigatus 231 after 24 hrs by microdilution method; assay type: functional; conditions: Aspergillus fumigatus, 231, 24 h; how it was run: as §3
Pichia kudriavzevii [16] = test: Antifungal activity against Candida krusei E28 after 48 hrs by microdilution method; assay type: functional; conditions: E28, 48 h; how it was run: as §2
Nakaseomyces glabratus [17] = test: Antifungal activity against Candida glabrata 20/I after 48 hrs by microdilution method; assay type: functional; how it was run: as §2
Clavispora lusitaniae [18] = test: Antifungal activity against Candida lusitaniae 2446/I after 24 hrs by microdilution method; assay type: functional; how it was run: as §2
Lichtheimia corymbifera [19] = test: Antifungal activity against Absidia corymbifera 272 after 48 hrs by microdilution method; assay type: functional; conditions: Lichtheimia corymbifera, 272, 48 h; how it was run: as §3
L1210 = test: Cytostatic activity against mouse L1210 cells after 72 hrs by XTT assay; assay type: functional, cell-based; how it was run: as §4
Candida parapsilosis [20] = test: Antifungal activity against Candida parapsilosis ATCC 22019 after 24 hrs by microdilution method; assay type: functional; conditions: Lodderomyces parapsilosis, ATCC 22019, 24 h; how it was run: as §2
Candida albicans [21] = test: Antifungal activity against Candida albicans ATCC 44859 after 48 hrs by microdilution method; assay type: functional; conditions: ATCC 44859, 48 h; how it was run: as §2
Pichia kudriavzevii [22] = test: Antifungal activity against Candida krusei ATCC 6258 after 48 hrs by microdilution method; assay type: functional; conditions: ATCC 6258, 48 h; how it was run: as §2
Candida albicans [23] = test: Antifungal activity against Candida albicans ATCC 44859 after 24 hrs by microdilution method; assay type: functional; conditions: ATCC 44859, 24 h; how it was run: as §2
Clavispora lusitaniae [24] = test: Antifungal activity against Candida lusitaniae 2446/I after 48 hrs by microdilution method; assay type: functional; how it was run: as §2
[25] = Mus musculus, L1210, 72 h, read-out: IC50

CC(=O)OC/C=C1/C=C(c2ccc(Br)cc2)C(=O)O1
Not Active: IC50 (HL-60) | IC50 (L1210; l1210)
7.81 µM: MIC80 [2] | MIC80 (Pichia kudriavzevii [12]) | MIC80 (Candida albicans [23])
31.2 µM: MIC80 (Candida albicans [3]) | MIC80 (Trichosporon beigelii [4]) | MIC80 (Aspergillus fumigatus [5]) | MIC80 (Nakaseomyces glabratus [7]) | MIC80 (Trichosporon beigelii [8]) | MIC80 (Lichtheimia corymbifera [10]) | MIC80 (Candida tropicalis [11]) | MIC80 (Lichtheimia corymbifera [19]) | MIC80 (Candida parapsilosis [20]) | MIC80 (Candida albicans [21])
62.5 µM: MIC80 (Candida albicans [6]) | MIC80 (Candida parapsilosis [9]) | MIC80 (Pichia kudriavzevii [13]) | MIC80 (Pichia kudriavzevii [16]) | MIC80 (Nakaseomyces glabratus [17]) | MIC80 (Clavispora lusitaniae [18]) | MIC80 (Pichia kudriavzevii [22])
4.32 µM: IC50 (CCRF-CEM)
4.18 µM: IC50 (HeLa S3)
15.6 µM: MIC80 [1] | MIC80 (Aspergillus fumigatus [15])
125 µM: MIC80 (Candida tropicalis [14]) | MIC80 (Clavispora lusitaniae [24])

O=C1OC(COc2cccc(C(=O)O)c2)C=C1c1ccc(Br)cc1 (centres undefined)
0.97 µM: MIC80 [2] | MIC80 (Candida albicans [23])
7.81 µM: MIC80 (Aspergillus fumigatus [5]) | MIC80 (Candida tropicalis [11]) | MIC80 (Candida tropicalis [14]) | MIC80 (Clavispora lusitaniae [18]) | MIC80 (Clavispora lusitaniae [24])
1.95 µM: MIC80 [1] | MIC80 (Nakaseomyces glabratus [7]) | MIC80 (Aspergillus fumigatus [15]) | MIC80 (Nakaseomyces glabratus [17]) | MIC80 (Candida albicans [21])
3.9 µM: MIC80 (Candida albicans [3])
15.6 µM: MIC80 (Trichosporon beigelii [4]) | MIC80 (Candida albicans [6]) | MIC80 (Trichosporon beigelii [8]) | MIC80 (Candida parapsilosis [9]) | MIC80 (Pichia kudriavzevii [12]) | MIC80 (Pichia kudriavzevii [13]) | MIC80 (Pichia kudriavzevii [16]) | MIC80 (Candida parapsilosis [20]) | MIC80 (Pichia kudriavzevii [22])
1.44 µM: IC50 (HeLa S3)
Not Active: IC50 (HL-60)
62.5 µM: MIC80 (Lichtheimia corymbifera [10]) | MIC80 (Lichtheimia corymbifera [19])
1.64 µM: IC50 (CCRF-CEM)
7.42 µM: IC50 (L1210; [25])

O=C1O/C(=C\CO)C=C1c1ccc(Br)cc1
Not Active: IC50 (HL-60)
2.07 µM: IC50 (CCRF-CEM)
1.95 µM: MIC80 (Candida albicans [23])
7.71 µM: IC50 (L1210; [25])
15.6 µM: MIC80 (Aspergillus fumigatus [5]) | MIC80 (Candida albicans [6]) | MIC80 (Nakaseomyces glabratus [7]) | MIC80 (Lichtheimia corymbifera [10]) | MIC80 (Candida tropicalis [11]) | MIC80 (Pichia kudriavzevii [12]) | MIC80 (Lichtheimia corymbifera [19]) | MIC80 (Clavispora lusitaniae [24])
62.5 µM: MIC80 (Trichosporon beigelii [4]) | MIC80 (Candida parapsilosis [9]) | MIC80 (Pichia kudriavzevii [16]) | MIC80 (Nakaseomyces glabratus [17])
3.06 µM: IC50 (HeLa S3)
7.81 µM: MIC80 [1] | MIC80 [2] | MIC80 (Candida albicans [3]) | MIC80 (Aspergillus fumigatus [15]) | MIC80 (Clavispora lusitaniae [18]) | MIC80 (Candida albicans [21])
31.2 µM: MIC80 (Trichosporon beigelii [8]) | MIC80 (Pichia kudriavzevii [13]) | MIC80 (Candida tropicalis [14]) | MIC80 (Candida parapsilosis [20]) | MIC80 (Pichia kudriavzevii [22])

Source: ChEMBL document CHEMBL1157589, “Antifungal 3,5-disubstituted furanones: From 5-acyloxymethyl to 5-alkylidene derivatives” (Bioorg Med Chem, 2010)
